Results gathered from unrelated publications.
Each line is one published result; the experiments were not run side by side.
PRKD3: Serine/threonine-protein kinase D3 (PRKD3, Homo sapiens, UniProt O94806)
CDK2: Cyclin-dependent kinase 2 (CDK2, Homo sapiens, UniProt P24941)

CCCCC(=O)Nc1ccc(-c2ccc3ncn(CCC)c(=O)c3c2)cn1
remaining binding (Serine/threonine-protein kinase TNNI3K (TNNI3K, Homo sapiens, UniProt Q59H18); binding, competition with immobilised ligand; 0.5 µM): 91%

C#Cc1cc(-c2cc(Nc3nc(N[C@@H](C)c4ccc(F)cn4)ncc3Cl)n[nH]2)ccc1C=O
inhibition (PRKD3; enzyme activity, inhibitor; 0.2 µM): 4.02%

Cc1cc(O)c(-c2ccc([C@@H](C)CN(C)C)cc2)c2c1[nH]c(=O)c1sccc12
inhibition (Mitogen-activated protein kinase 6 (MAPK6, Homo sapiens, UniProt Q16659); enzyme activity, inhibitor; 0.1 µM): 2.75%

Cc1cc(S(=O)(=O)NC2CC(N3CCN(CC4CCN(c5cccc6c5n(C)c(=O)n6C5CCC(=O)NC5=O)CC4)C4(CC4)C3)C2)ccc1Nc1ncc(C(F)(F)F)c(N2CCC[C@](C)(O)C2)n1 (some centres unmarked)
Dmax (CDK2; protein level, degrader, western blot; MKN-1): 92%

Cc1cc(=O)oc2cc(NC(=O)[C@H](CCCN=C(N)N)NC(=O)[C@H](CCCN=C(N)N)NC(=O)OCc3ccccc3)ccc12
Km (Cathepsin B (CTSB, Homo sapiens, UniProt P07858); enzyme activity, substrate, fluorescence; pH 7.5): 468 µM

C1=C/COCc2cc(ccc2OCCN2CCCC2)Nc2nccc(n2)-c2cccc(c2)COC/1
remaining binding (PRKD3; binding; 0.1 µM): 89%

C[C@H]1CN(CC2CCN(c3ccc(C4CCC(=O)NC4=O)cc3F)CC2)CC[C@H]1NS(=O)(=O)c1ccc(Nc2ncc(C(F)(F)F)c(N3CCC[C@](C)(O)C3)n2)c(F)c1 (some centres unmarked)
Dmax (CDK2; protein level, degrader, western blot; TOV21G): 93%

NC/C(=C\F)COc1cccc(Cn2c(=S)[nH]c(=O)c3[nH]cnc32)c1
inhibition (Alpha-1A adrenergic receptor (Adra1a, Rattus norvegicus, UniProt P43140); ligand displacement, radioligand; 10 µM): < 50%
